3 compounds from ChEMBL document CHEMBL1671740, “Increased temperature enhances the antimicrobial effects of daptomycin, vancomycin, tigecycline, fosfomycin, and cefamandole on staphylococcal biofilms” (2010) can be followed below.

≈ marks a conversion by molar mass, not a printed value. Calls of active or inactive are those of the source.

For experiment [1], the system named is Staphylococcus epidermidis. As to the kind of experiment: Antimicrobial activity against Staphylococcus epidermidis isolate OR1 treated in solution at 45 degC after 24 hrs. The note with it: isolate OR1, 24 h. Type of experiment: functional. The method, boiled down:
(§1)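 Antimicrobials, as powder or in solution as used for MIC testing, held at 45°C for 1 and 24 h in three independent experiments. MICs were then determined by the CLSI microtiter plate method in cation-adjusted Mueller-Hinton medium, with MHB containing 50 μg/ml calcium for daptomycin. Values are median (range) […] in mg/liter.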

In experiment [2] the test system is Staphylococcus aureus. As to the kind of experiment: Antimicrobial activity against Staphylococcus aureus isolated from human prosthetic joint infection site by […]. It counts as functional. Background: In agar diffusion tests the substance spreads into inoculated agar from a disc or well.
Experiment [3] has as its system Staphylococcus aureus. As to the kind of experiment: Antimicrobial activity against Staphylococcus aureus isolated from human preoperative skin by […]. It counts as functional.
Experiment [4] has as its system Staphylococcus epidermidis. Kind of experiment: Antimicrobial activity against Staphylococcus epidermidis isolate KO8 isolated from healthy human skin by […]. It counts as functional.
The subject of experiment [5] is Staphylococcus. Kind of experiment: Antimicrobial activity against coagulase-negative Staphylococcus isolated from human prosthetic joint infection site by […]. Type of experiment: functional.
Experiment [6] relates to Staphylococcus epidermidis. As to the kind of experiment: Antimicrobial activity against Staphylococcus epidermidis DSM3269 by […]. Type of experiment: functional.
Experiment [7] relates to Staphylococcus. Kind of experiment: Antimicrobial activity against coagulase-negative Staphylococcus isolated from human preoperative skin by […]. It counts as functional.
Experiment [8] has as its system Staphylococcus. Kind of experiment: Antimicrobial activity against Staphylococcus isolates biofilms assessed as decrease in bacterial load at 5 to 100 mg/litre at ambient temperature of […] after 24 hrs relative to baseline. It counts as functional, organism-based. The method, boiled down:
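Static 24-h biofilms of staphylococcal isolates (S. aureus, CoNS) and reference strains were grown at 35°C in calcium-supplemented MHB from a 1:100-diluted McFarland 0.5 inoculum. They were then exposed to drug at 5, 25 or 100 mg/liter for 24 h at 35, 40 or 45°C. Biofilms were scraped into MHB, serially diluted and plated on blood agar (35°C, 48 h), in duplicate, giving mean log10 CFU/ml against untreated.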

In experiment [9] the test system is Staphylococcus. Kind of experiment: Antimicrobial activity against Staphylococcus isolates biofilms assessed as decrease in bacterial load at 100 mg/litre at ambient temperature of 35 degC after 24 hrs relative to baseline. It counts as functional. In a few lines: (§2)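 24-h static biofilms of the staphylococcal isolates were exposed to drug for 24 h at 35, 40 or 45°C. Biofilms were not fixed but scraped off and resuspended in MHB, then serially diluted and 0.1 ml plated on blood agar, read after 48 h at 35°C in ambient air. Done in duplicate as mean log10 CFU/ml; log reduction was taken versus untreated biofilm.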

In experiment [10] the test system is Staphylococcus aureus. Kind of experiment: Antimicrobial activity against Staphylococcus aureus ATCC 29213 administered as powder at 45 degC after 24 hrs. It counts as functional. As to conditions: ATCC 29213, 24 h. The method, boiled down:
as §1

Experiment [11] relates to Staphylococcus aureus. Kind of experiment: Antimicrobial activity against Staphylococcus aureus ATCC 29213 by […]. It counts as functional.
For experiment [12], the system named is Staphylococcus. As to the kind of experiment: Antimicrobial activity against Staphylococcus isolates biofilms assessed as change in optical density ratio of biofilms at 500 mg/litre at ambient temperature of 35 degC after 24 hrs relative to baseline. Type of experiment: functional. The method, boiled down: (§3)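 Static microtiter biofilms of 34 clinical S. aureus and CoNS isolates from orthopedic implant infections or preoperative skin, plus reference strains. Inoculum was McFarland 0.5 diluted 1:100 in calcium-supplemented MHB, grown 24 h at 35°C in ambient air. Established biofilms were exposed to drug for 24 h at 35, 40 or 45°C, then formalin-fixed and stained with 1% crystal violet for 5 min, and OD read at 550 nm in quadruplicate.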

In experiment [13] the test system is Staphylococcus. Kind of experiment: Antimicrobial activity against Staphylococcus isolates biofilms assessed as change in optical density ratio of biofilms at 100 mg/litre at ambient temperature of 35 degC after 24 hrs relative to baseline. Type of experiment: functional. The method, boiled down: as §3
Experiment [14] has as its system Staphylococcus. As to the kind of experiment: Antimicrobial activity against Staphylococcus isolates biofilms assessed as decrease in bacterial load at 500 mg/litre at ambient temperature of 40 degC after 24 hrs relative to baseline. Type of experiment: functional. In a few lines:
as §2

For experiment [15], the system named is Staphylococcus. Kind of experiment: Antimicrobial activity against Staphylococcus isolates biofilms assessed as change in optical density ratio of biofilms at 500 mg/litre at ambient temperature of 40 degC after 24 hrs relative to baseline. Type of experiment: functional. The method, boiled down: as §3
In experiment [16] the test system is Staphylococcus. As to the kind of experiment: Antimicrobial activity against Staphylococcus isolates biofilms assessed as decrease in bacterial load at 500 mg/litre at ambient temperature of 45 degC after 24 hrs relative to baseline. Type of experiment: functional. The method, boiled down:
as §2

The test system of experiment [17] is Staphylococcus. Kind of experiment: Antimicrobial activity against Staphylococcus isolates biofilms assessed as change in optical density ratio of biofilms at 100 mg/litre at ambient temperature of 40 degC after 24 hrs relative to baseline. It counts as functional. In a few lines: as §3
For experiment [18], the system named is Staphylococcus. Kind of experiment: Antimicrobial activity against Staphylococcus isolates biofilms assessed as change in optical density ratio of biofilms at 100 mg/litre at ambient temperature of 45 degC after 24 hrs relative to baseline. It counts as functional. In a few lines:
as §3

Experiment [19] concerns Staphylococcus. As to the kind of experiment: Antimicrobial activity against Staphylococcus isolates biofilms assessed as change in optical density ratio of biofilms at 500 mg/litre at ambient temperature of 45 degC after 24 hrs relative to baseline. Type of experiment: functional. The method, boiled down: as §3
Experiment [20] concerns Staphylococcus. As to the kind of experiment: Antimicrobial activity against Staphylococcus isolates biofilms assessed as change in optical density ratio of biofilms at 50 mg/litre at ambient temperature of 40 degC after 24 hrs relative to baseline. Type of experiment: functional. In a few lines:
as §3

In experiment [21] the test system is Staphylococcus. As to the kind of experiment: Antimicrobial activity against Staphylococcus isolates biofilms assessed as change in optical density ratio of biofilms at 50 mg/litre at ambient temperature of 45 degC after 24 hrs relative to baseline. Type of experiment: functional. In a few lines:
as §3

For experiment [22], the system named is Staphylococcus. Kind of experiment: Antimicrobial activity against Staphylococcus isolates biofilms assessed as change in optical density ratio of biofilms at 50 mg/litre at ambient temperature of 35 degC after 24 hrs relative to baseline. It counts as functional. In a few lines:
as §3

Experiment [23] concerns Staphylococcus. Kind of experiment: Antimicrobial activity against Staphylococcus isolates biofilms assessed as change in optical density ratio of biofilms at 250 mg/litre at ambient temperature of 45 degC after 24 hrs relative to baseline. Type of experiment: functional. In a few lines:
as §3

The subject of experiment [24] is Staphylococcus. As to the kind of experiment: Antimicrobial activity against Staphylococcus isolates biofilms assessed as change in optical density ratio of biofilms at 250 mg/litre at ambient temperature of 40 degC after 24 hrs relative to baseline. It counts as functional. In a few lines: as §3
For experiment [25], the system named is Staphylococcus. As to the kind of experiment: Antimicrobial activity against Staphylococcus isolates biofilms assessed as change in optical density ratio of biofilms at 1000 mg/litre at ambient temperature of 40 degC after 24 hrs relative to baseline. It counts as functional. In a few lines: as §3
The test system of experiment [26] is Staphylococcus. Kind of experiment: Antimicrobial activity against Staphylococcus isolates biofilms assessed as change in optical density ratio of biofilms at 1000 mg/litre at ambient temperature of 45 degC after 24 hrs relative to baseline. Type of experiment: functional. In a few lines:
as §3

The subject of experiment [27] is Staphylococcus. Kind of experiment: Antimicrobial activity against Staphylococcus isolates biofilms assessed as change in optical density ratio of biofilms at 1000 mg/litre at ambient temperature of 35 degC after 24 hrs relative to baseline. It counts as functional. The method, boiled down:
as §3

Experiment [28] has as its system Staphylococcus. Kind of experiment: Antimicrobial activity against Staphylococcus isolates biofilms assessed as change in optical density ratio of biofilms at 250 mg/litre at ambient temperature of 35 degC after 24 hrs relative to baseline. Type of experiment: functional. The method, boiled down: as §3

The term MIC denotes the smallest concentration in the dilution series that meets the test's criterion for growth inhibition. A low value points to greater potency. `CN[C@H](CC(C)C)C(=O)N[C@H]1C(=O)N[C@@H](CC(N)=O)C(=O)N[C@H]2C(=O)N[C@H]3C(=O)N[C@H](C(=O)N[C@H](C(=O)O)c4cc(O)cc(O)c4-c4cc3ccc4O)[C@H](O)c3ccc(c(Cl)c3)Oc3cc2cc(c3O[C@@H]2O[C@H](CO)[C@@H](O)[C@H](O)[C@H]2O[C@H]2C[C@](C)(N)[C@H](O)[C@H](C)O2)Oc2ccc(cc2Cl)[C@H]1O` [VANCOMYCIN]: the MIC in experiment [1] was found to be 2 µg/mL (≈ 1.38 µM); in [2], 0.5 µg/mL (≈ 0.345 µM); in experiment [3], 0.5 µg/mL (≈ 0.345 µM); in experiment [4] it was 1 µg/mL (≈ 0.69 µM); in experiment [5] it was 2 µg/mL (≈ 1.38 µM); in experiment [6], 2 µg/mL (≈ 1.38 µM). The MIC in [7] was 0.75 µg/mL (≈ 0.518 µM); in [10] it was 0.5 µg/mL (≈ 0.345 µM); in experiment [11] it was 0.5 µg/mL (≈ 0.345 µM). Further, the result in experiment [8] and in experiment [9] was inactive.

Regarding `Cn1nnnc1SCC1=C(C(=O)O)N2C(=O)[C@@H](NC(=O)[C@H](O)c3ccccc3)[C@H]2SC1` [CEFAMANDOLE], the Ratio in experiment [12] was determined as 1.27; in experiment [13] it was 1.12; in experiment [15] it was 0.62; in [17], 1.06; in experiment [18], 0.63; in [19], 0.65. Also, the Ratio in experiment [20] stood at 1.07; in experiment [21], 0.86; in experiment [22], 1.29. Besides, the “fold change (FC)” value in experiment [14] and in experiment [16] was 2 each time. For the same compound, the MIC in experiment [1] stood at 2 µg/mL (≈ 4.32 µM); in [2], 1 µg/mL (≈ 2.16 µM); in experiment [3], 0.25 µg/mL (≈ 0.541 µM); in experiment [4] it was 0.25 µg/mL (≈ 0.541 µM); in experiment [5], 1 µg/mL (≈ 2.16 µM); in [6] it was 0.5 µg/mL (≈ 1.08 µM). The MIC in experiment [7] worked out at 0.25 µg/mL (≈ 0.541 µM); in [10], 0.25 µg/mL (≈ 0.541 µM); in [11], 0.5 µg/mL (≈ 1.08 µM). Besides, in [9], the outcome was inactive.

As to `C[C@@H]1O[C@@H]1P(=O)(O)O` [FOSFOMYCIN], the MIC in experiment [1] amounted to 32 µg/mL (≈ 232 µM); in experiment [2], 4 µg/mL (≈ 29 µM); in experiment [3], 64 µg/mL (≈ 464 µM); in [4] it was 16 µg/mL (≈ 116 µM); in experiment [5] it was 16 µg/mL (≈ 116 µM); in experiment [6], 1 µg/mL (≈ 7.24 µM). Besides, the MIC in experiment [7] was 32 µg/mL (≈ 232 µM); in [10], 1 µg/mL (≈ 7.24 µM); in [11], 4 µg/mL (≈ 29 µM). Further, the Ratio is on record as 0.69 in experiment [23]; 0.75 in experiment [24]; 0.65 in experiment [25]; 0.63 in experiment [26]; 0.78 in experiment [27]; 1.01 in [28]. Moreover, the outcome in [9] was inactive.
